In the library only some 4.1% were active in any assay of this set; here they are far more common.
Redox H2O2 prof – compounds producing H2O2 with reducing agent – biochemical, NIH compound library profiling, artefact control for MLSCN library redox annotation, primary screen. DTT-dependent redox cycling H2O2, phenol red/HRP absorbance; 100% = 100 µM peroxide control, 0% = buffer. activation, % at 10 µM. 0.03% of 200,000 active. AID 878;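 active means activation of at least 50% relative to the plate's high and low controls in the primary single-dose screen; inactive means activation below 50%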;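 further: compound incubated with DTT at 0.8 mM final as the reducing agent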
Autophagy HCS – alters autophagy in cells | MEF GFP-LC3 puncta imaging; test concentration mostly 10 µM | calls only at 10 µM (by protocol) | 0.98% of 190,000 active;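 active means percentage of spot-positive cells more than 3 SD above its plate mean, without a fluorescence outlier flag or 80% toxicity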;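 further: spot-positive cell cutoff set from DMSO-treated cells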
Dynein transport – dynein cargo transport inhibition. 0.47% of 220,000 active. 3617.4 mouse cells, GR-EGFP nuclear translocation imaging; test concentration mostly 20 µM; stimulated with dexamethasone, 1 µM; hits give low values. z-score, hits read low;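 active means plate z-score of nuclear minus cytoplasmic receptor signal below a set negative limit, without overly bright fluorescence or cell loss, cut at about -3.5 in these data, passing the limit was not always enough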;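 further: z-score of nuclear minus cytoplasmic ring GR-EGFP intensity difference per well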
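Medium: Induction medium lacking tetracycline, stripped serum | Probe or stimulus: 1.0 µM final dexamethasone stimulus | Schedule: 48 h induction, then 1 h compound, then 30 min agonist, 37 °C | Signal: Automated 10x imaging of fixed Hoechst-stained cells | Evaluation: Per-cell GR-EGFP intensity, nucleus versus surrounding cytoplasmic ring, well-averaged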
Cl transport mod – modulates chloride dependent transport by human KCC2 | Q9H2X9 | KCC2 cells, thallium flux FluoZin-2 fluorescence | B-score of Tl+ flux slope (higher = more flux/activation; lower = inhibition) at 10 µM | 2.2% of 190,000 active;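 active means thallium flux slope and its plate-corrected score both differing from the plate sample mean at a set confidence after two filtering rounds, in either direction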;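 further: slope of fluorescence scaled to starting intensity during 10 to 20 s after thallium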
ROMK primary – human ROMK K+ channel modulation, primary screen. P48048. Tet-inducible ROMK, thallium flux fluorescence; actives lie on both sides. B-score at 10 µM. 2% of 130,000 active. AID 1918;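 active means signal ratio slope over the read window, or its plate-corrected B-score, at least 3 SD from the plate mean, either direction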;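 further: B-score of the F/F0 ratio slope over 7 to 12 s after thallium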
Target sequence (P48048 whole entry, looked up): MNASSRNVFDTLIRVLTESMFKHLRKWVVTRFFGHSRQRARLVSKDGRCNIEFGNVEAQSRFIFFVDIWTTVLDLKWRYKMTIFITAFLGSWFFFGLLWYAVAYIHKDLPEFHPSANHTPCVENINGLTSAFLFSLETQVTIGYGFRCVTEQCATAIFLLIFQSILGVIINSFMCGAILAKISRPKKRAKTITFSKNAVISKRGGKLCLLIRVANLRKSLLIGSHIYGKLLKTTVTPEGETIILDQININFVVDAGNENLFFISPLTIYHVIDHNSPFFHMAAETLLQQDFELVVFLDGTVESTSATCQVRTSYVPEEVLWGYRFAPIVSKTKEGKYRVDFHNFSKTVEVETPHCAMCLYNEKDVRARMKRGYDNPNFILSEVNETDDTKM
* marks the source's active call; other numbers are inactive results; i = inactive; x = no result shown; + = active, no number; ! = a repeat was not active.

SMILES | Redox H2O2 prof | Autophagy HCS | Dynein transport | Cl transport mod | ROMK primary
CCCN(CCC)S(=O)(=O)c1ccc(C(=O)OCCN2C(=O)c3cccc4c(N5CCOCC5)ccc(c34)C2=O)cc1 | 0 | + | i | i | x
Cc1cc(S(=O)(=O)N2CCN=C2c2ccccc2)c(C)cc1Cl | 0 | i | -0.3 | -0.79 | x
CC/C(=N\NC(=S)Nc1ccc(OC)cc1)c1ccc(OC(F)F)cc1 | 0 | i | -0.63 | 8.7* | x
O=C(COc1ccc(Br)cc1Cl)NC(=S)N1CCc2ccccc21 | 0 | i | 0.04 | 23* | x
COc1ccc(-c2cc(-c3ccccc3)c(C#N)c(S(C)(=O)=O)n2)cc1 | 0 | i | -1.6 | 0.42 | x
CCOc1ccccc1NC(=O)c1cccc(NC(=O)c2ccco2)c1 | 1 | + | -0.37 | -1.1 | x
COc1cccc(C(=O)Nc2nc(-c3ccccc3)c(-c3ccccc3)o2)c1 | 0 | i | -0.61 | 29* | x
CCC(C(=O)NC(C)CCc1ccccc1)n1nc(C)n2c(cc3occc32)c1=O (stereo unspecified) | -1 | i | 0.12 | -5.5* | x
CC(=O)Nc1ccc(N2CCc3c(C)c(C#N)c4nc5ccccc5n4c32)cc1 | 0 | + | -0.018 | 0.48 | 0.73
CCOC(=O)Cc1csc(NC(=S)NC(=O)c2ccc(C)cc2)n1 | 0 | i | -0.34 | 55* | x
CC1=NN(c2ccccc2)C(=O)/C1=C/c1c(O)n(-c2ccc(F)c(Cl)c2)[nH]c1=O | 0 | i | -1.5 | -8.3* | x
CC(C)C1Cc2c(sc3[nH]c(=S)n(Cc4ccccc4)c(=O)c23)CO1 (stereo unspecified) | 0 | i | 0.3 | 19* | 9.3*
COC(=O)/C=c1/s/c(=C(\C#N)C(=O)NCc2ccco2)n(-c2ccc(C)cc2)c1=O | 2 | + | -0.79 | x | x
CC(C)Oc1cccc(NC(=O)c2cnccc2C(F)(F)F)c1 | x | x | 0.24 | -0.024 | x
O=C1CCC(C(=O)NCCCn2ccnc2)N1 (stereo unspecified) | 0 | + | 2.2 | x | 0.099
COc1ccccc1CNc1ncnc2nc[nH]c12 | 0 | i | 0.71 | -0.73 | x
C[n+]1cn(CC(O)COCc2ccccc2)c2ccccc21 (stereo unspecified) | -3 | i | -0.75 | 1.2 | x
Cc1cc(/C=N/NC(=O)c2ccccc2F)c(C)n1-c1ccccc1 | -2 | i | 0.29 | -1.6 | 4.2*
O=c1cc(N2CCCCC2)c(-c2ccccc2)nn1Cc1ccccc1 | -1 | i | -0.16 | -0.69 | -3.1*
N=c1c2c(-c3ccccc3)c(-c3ccccc3)n(Cc3ccco3)c2ncn1Cc1ccccc1 | 0 | + | -0.91 | -1.5 | -4.8*
Cc1ccc(C)c(Sc2ccc(NC(=O)CCl)cc2)c1 | 1 | i | -4.2* | 0.1 | x
COc1cc(/C=N/NC(=O)CN2CCCCC2)ccc1OCc1ccc(Br)cc1 | 0 | i | 0.4 | -0.83 | x
COc1ccc(C(=O)NC(=S)NNC(=O)c2cnccn2)cc1OC | 0 | i | -0.066 | 0.41 | x
COc1ccccc1NC(=O)C1=C(C)Nc2nc(-c3cccs3)nn2C1c1cccc(O)c1 (stereo unspecified) | 0 | + | 2.1 | -0.87 | x
Cc1cc(/C=C2/SC(=O)NC2=O)c(C)n1-c1ccc(N2CCOCC2)cc1 | 0 | i | 0.39 | -0.38 | -0.082
SMILES | Redox H2O2 prof | Autophagy HCS | Dynein transport | Cl transport mod | ROMK primary
Cn1c2c(c(=O)n(C)c1=O)C(NC(=O)C(C)(C)C)(C(F)(F)F)C(=O)N2 (stereo unspecified) | 0 | i | -1.1 | x | -0.073
CCn1nnnc1SCC(=O)Nc1nc2ccc(OC)cc2s1 | 1 | i | -0.18 | 0.39 | x
COc1ccc(C(=O)NCCN2C(=O)S/C(=C\c3cccnc3)C2=O)cc1[N+](=O)[O-] | x | x | -0.54 | -2.8 | x
O=C(COc1ccc(Cl)cc1Cl)NCc1ccco1 | -1 | i | -0.89 | x | -0.55
NC(=O)SCC(=O)Nc1cccc(Cl)c1 | 1 | i | -0.54 | x | x
Cc1cccc(-n2nnnc2SCn2nnc3ccccc3c2=O)c1 | 1 | + | 3.2 | 1.7 | -1.3
CC(C)Cn1c(N)c(C(=O)CSc2nc3ccccc3n2C)c(=O)n(C)c1=O | 2 | i | -0.26 | -0.022 | x
Cn1cc(CN2CCC(N3CCNC(=O)CC3)CC2)c(-c2ccccc2F)n1 | 0 | i | -0.39 | 0.49 | 0.21
COc1cc(C(c2c(C)[nH][nH]c2=O)c2c(C)[nH][nH]c2=O)ccc1OC(C)C | 0 | i | -0.14 | 0.97 | x
COc1ccc2c(C)cc(SCC(=O)N(C)C3CCS(=O)(=O)C3)nc2c1 (stereo unspecified) | 0 | + | 1.3 | -0.059 | -1.6
CCOc1ccc(Nc2nc(NCC3CCCO3)c3ccccc3n2)cc1 (stereo unspecified) | 0 | + | 1.9 | x | -2.7
COC(=O)NNC(=O)c1ccc(Cl)cc1Cl | 0 | i | 0.26 | 0.21 | -0.19
O=C(Cn1cnc2sc(-c3ccccc3)cc2c1=O)NCc1ccccc1 | 0 | + | 0.26 | -1.5 | 1.9
COc1ccc(C2=NOC(C(=O)Nc3cccnc3Cl)C2)cc1 (stereo unspecified) | 1 | + | 0.51 | 0.017 | x
CN(C)S(=O)(=O)c1ccc(C(=O)Nc2nnc(-c3ccc4c(c3)CCCC4)o2)cc1 | -1 | i | 0.29 | 8.1* | x
CCN1C(=O)/C(=C\c2cn(-c3ccccc3)nc2-c2cccnc2)SC1=S | 0 | + | 0.9 | -0.0029 | -0.26
CCOC(=O)Cc1csc(NC(=S)NC(=O)c2ccccc2)n1 | 0 | i | 0.76 | 52* | -0.28
C#C[C@]1(O)CC[C@H]2[C@@H]3CCc4cc(OC5CCCC5)ccc4[C@H]3CC[C@@]21C | x | x | x | 1.1 | x
CC(=O)N1CC[n+]2c(-c3ccc(Cl)cc3)csc21 | 0 | + | 1.3 | -0.33 | 0.41
Cc1ccc(-c2cc(C(F)F)n3ncc(C(=O)Nc4c(C)nn(Cc5c(Cl)cccc5Cl)c4C)c3n2)cc1 | -3 | + | -0.17 | -0.51 | x
COc1ccc(NC(=O)C(CC(C)C)NC(=O)C2CCC(C)CC2)c(OC)c1 (stereo unspecified) | 0 | i | 0.65 | -0.25 | -0.0088
CCOC(=O)c1sc(NC(=O)c2ccc(OC)cc2)nc1C | 0 | i | -0.25 | 0.26 | -0.23
COc1ccc(C(=O)NC(=S)Nc2ccc(S(N)(=O)=O)cc2)cc1 | 0 | i | -0.011 | 0.81 | 0.42
N#Cc1c(C(F)(F)F)cc(-c2ccco2)nc1SCc1ccccn1 | 2 | + | -0.61 | -0.32 | 0.18
O=C(CCN1C(=O)c2ccccc2C1=O)C1=NN[C@@H]2C(=O)N(c3ccc4c(c3)OCCO4)C(=O)[C@H]12 | x | x | -0.098 | -0.047 | x
CCn1c2ccccc2c2cc(/C=N/n3cnnc3)ccc21 | 2 | + | -0.13 | -1.7 | x
Cc1ccc(C(=O)CSc2nc(-c3ccccc3)ccc2C#N)cc1 | 0 | + | -2.5 | -0.38 | 0.12
